Data as given in ChEMBL document CHEMBL3817796, “Discovery of Novel 15-Lipoxygenase Activators To Shift the Human Arachidonic Acid Metabolic Network toward Inflammation Resolution” (J Med Chem, 2016).
Calls of active or inactive are those of the source. The calls are words filed in the database; no cut-off is given here.

Assays:
[1] = target: T1, Polyunsaturated fatty acid lipoxygenase ALOX15 (Homo sapiens) (UniProt P16050); test: Activation of wild-type His6-tagged human 15-LOX expressed in Escherichia coli Rosetta DE3 assessed as 15-HpETE formation at 40 uM pre-incubated for 1 min before arachidonic acid substrate addition by cell free assay
T1 sequence (whole entry): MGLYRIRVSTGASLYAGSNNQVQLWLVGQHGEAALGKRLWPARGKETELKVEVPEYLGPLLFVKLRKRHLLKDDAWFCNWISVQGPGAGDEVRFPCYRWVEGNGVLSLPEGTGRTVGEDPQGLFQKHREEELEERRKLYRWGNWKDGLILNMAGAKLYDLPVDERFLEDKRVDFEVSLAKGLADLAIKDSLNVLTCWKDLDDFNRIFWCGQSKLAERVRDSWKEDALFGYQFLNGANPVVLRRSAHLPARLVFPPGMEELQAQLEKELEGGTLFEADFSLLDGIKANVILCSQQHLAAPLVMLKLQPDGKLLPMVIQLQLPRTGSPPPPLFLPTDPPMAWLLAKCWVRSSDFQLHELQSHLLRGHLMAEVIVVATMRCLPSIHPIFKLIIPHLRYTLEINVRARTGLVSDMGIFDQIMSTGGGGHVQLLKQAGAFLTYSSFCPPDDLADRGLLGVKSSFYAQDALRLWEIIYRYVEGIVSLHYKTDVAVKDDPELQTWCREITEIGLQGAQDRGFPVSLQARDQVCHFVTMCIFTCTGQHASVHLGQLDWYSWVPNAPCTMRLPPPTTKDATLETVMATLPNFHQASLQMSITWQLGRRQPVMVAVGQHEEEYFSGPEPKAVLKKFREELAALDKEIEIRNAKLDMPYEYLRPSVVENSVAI

[2] = target: T2, Polyunsaturated fatty acid lipoxygenase ALOX15 (Homo sapiens, UniProt P16050); test: Binding affinity to wild-type His6-tagged human 15-LOX expressed in Escherichia coli Rosetta DE3 by SPR assay
T2 sequence (P16050 whole entry): T1 sequence (whole entry)
Summary of the method: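 15-LOX amine-coupled to a CM5 chip at 800 RU, 25 °C, in PBS-P pH 7.4. Compound concentrations in 5% DMSO injected serially; regenerated by buffer washing. KD from Hill fit of response units.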

[3] = target: T3, Prostaglandin G/H synthase 2 (Homo sapiens) (UniProt P35354); test: Inhibition of COX2 (unknown origin) assessed as reduction in PGG2 to PGH2 conversion by measuring N,N,N',N'-tetramethyl-p-phenylenediamine oxidation at 100 uM by spectrophotometry
T3 sequence (whole entry): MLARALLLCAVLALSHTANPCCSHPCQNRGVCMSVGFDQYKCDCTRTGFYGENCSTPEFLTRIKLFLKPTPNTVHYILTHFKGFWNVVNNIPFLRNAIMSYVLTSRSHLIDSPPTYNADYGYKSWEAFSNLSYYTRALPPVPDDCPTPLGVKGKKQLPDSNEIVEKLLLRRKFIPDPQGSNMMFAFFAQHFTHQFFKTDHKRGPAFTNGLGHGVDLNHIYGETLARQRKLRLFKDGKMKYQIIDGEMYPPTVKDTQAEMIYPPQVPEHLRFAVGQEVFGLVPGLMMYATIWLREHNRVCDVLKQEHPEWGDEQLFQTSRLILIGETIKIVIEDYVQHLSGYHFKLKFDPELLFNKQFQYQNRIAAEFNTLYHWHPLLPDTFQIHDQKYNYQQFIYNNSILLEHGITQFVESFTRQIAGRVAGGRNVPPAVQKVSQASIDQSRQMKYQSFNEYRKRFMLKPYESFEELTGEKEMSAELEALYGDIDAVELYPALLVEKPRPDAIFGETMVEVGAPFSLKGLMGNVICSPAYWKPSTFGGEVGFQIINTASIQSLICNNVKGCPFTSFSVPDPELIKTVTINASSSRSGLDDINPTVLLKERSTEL

[4] = target: T1, Polyunsaturated fatty acid lipoxygenase ALOX15 (Homo sapiens); test: Activation of 15-LOX in human PMN assessed as 5-HETE production at 6.2 to 40 uM pre-incubated for 15 mins before A23187, Ca2+ and Mg2+ stimulation for 1 hr by LC-MS method
Summary of the method: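 PMNs preincubated 15 min at 37 °C with compound or vehicle, then stimulated 1 h at 37 °C with 10 μM A23187 plus 2 mM Ca2+ and 2 mM Mg2+. Reactions stopped with cold methanol. Eicosanoids quantified by LC-MS.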

[5] = target: T1, Polyunsaturated fatty acid lipoxygenase ALOX15 (Homo sapiens); test: Activation of 15-LOX in human whole blood assessed as reduction in TXB2 production at 100 uM pre-incubated for 20 mins before stimulation with LPS and A23187 for 120 mins in presence of 2 uM 5-LOX inhibitor Zileuton by LC-MS/MS method; format: tissue-based
Summary of the method: (§1)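 Human blood preincubated 20 min at 37 °C with DMSO vehicle or compound in DMSO. LPS added at 100 μg/mL for 24 h at 37 °C, then A23187 at 20 μg/mL final. Samples frozen in liquid nitrogen at time points, lysed by freeze–thaw, with PGB2 internal standard. Analysed by C18 LC-MRM MS, negative ion. Change = control-normalized concentration minus 1, ×100%; 120 min value from AUC.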

[6] = target: T1, Polyunsaturated fatty acid lipoxygenase ALOX15 (Homo sapiens); test: Activation of 15-LOX in human whole blood assessed as increase in 15-HETE production at 100 uM pre-incubated for 20 mins before stimulation with LPS and A23187 for 120 mins in presence of 2 uM […] inhibitor Zileuton by LC-MS/MS method; format: tissue-based; summary of the method: as §1

CN1CCN(CC(=O)N2N=C3/C(=C/c4ccccc4)CCCC3C2c2ccccc2)CC1 (stereo unspecified)
%max [1]: 85%
Kd [2]: 3.9 µM
inhibition [3]: < 5%
Activity [4]: Active
Activity [5]: Active
Activity [6]: Active
